# From the EternaBench riboswitch data
# Test system: MS2 coat protein
# Test: apparent Kd, MS2 coat protein; higher = weaker binding; RNA-MaP array
# Outline: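 Incubations were done at room temperature with fluorescently labeled MS2 coat protein at 1.5 nM to 3 μM and designed RNAs transcribed on an Illumina sequencing chip from sequenced DNA templates, with or without input ligand. Apparent Kd is the median of binding curves fitted for each cluster. Designs with fewer than 10 measured clusters were excluded.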
# [1] = designed as: OFF switch for flavin mononucleotide, no ligand
# [2] = ligand present: flavin mononucleotide, designed as: OFF switch for flavin mononucleotide
# [3] = designed as: ON switch for flavin mononucleotide, no ligand
# [4] = ligand present: flavin mononucleotide, designed as: ON switch for flavin mononucleotide
# [5] = designed as: ON switch for theophylline, no ligand
# [6] = ligand present: theophylline, designed as: ON switch for theophylline
sequence,measurement,setting,value
AGGAAACAUGAGGAUCACCCAUGUGAGGAUAUACAAAAGAGCGAAAGAAGAAAUUAAUGUAGAAGGCACGUCAA,apparent Kd,[1],0.0151 µM
same,apparent Kd,[2],0.0133 µM
AAAAUGGAUUGAACAUGAGGAUCACCCAUGUCCUGCCCGCAUUAGGAUAUCGAUAACUUGAGUACCGAGAAGGAAUGAUGAUCG,apparent Kd,[3],0.0126 µM
same,apparent Kd,[4],0.0132 µM
UUUGAAAAGCAGAAGGUUCAUAACAUGAGGAUCACCCAUGUGACAUUAAUGAUCCGGUUUUUACGAAAGGAUAUGCUUCUCCUA,apparent Kd,[1],0.00833 µM
same,apparent Kd,[2],0.0326 µM
GUUUCGUCAGGAUAUGCUUAAGAAGUCUUCUCACCGGACUUGCAGAAGGGACAUGAGGAUCACCCAUGUGGUAA,apparent Kd,[1],0.0365 µM
same,apparent Kd,[2],0.167 µM
UCGGAUACUGUAGGAUAUCGACCAAAUUUUCCUCGAGAAGGACAUCUAUAUAUAGAGAACAUGAGGAUCACCCAUGUGUUUUUG,apparent Kd,[1],0.015 µM
same,apparent Kd,[2],0.0152 µM
AUUCGGUCAGGAUAUAGCGCACGCCGACGAACAUGUGGCGGCUAGAAGGGACAUGAGGAUCACCCAUGUCGGGC,apparent Kd,[1],0.00841 µM
same,apparent Kd,[2],0.0107 µM
AAGGAACAUGAGGAUCACCCAUGUGCUUGCCAGCAAGGAUAUGGUUGUGACAUCUAUAUGCCAGAAGGUGCCGGAC,apparent Kd,[3],0.286 µM
same,apparent Kd,[4],0.0856 µM
GGCUGACAUGAGGAUCACCCAUGUAGUGAUACCAGUAAGAGAAUAUACCCUUGGCAGCACAGGUAACAACUCGUCUCCAAAGUAA,apparent Kd,[5],0.0427 µM
same,apparent Kd,[6],0.0789 µM
UGGUAGUUGGAGAAGGGAUCGUCGGAACCCAGAUCAGGAUAUCCGACUACAUGAGGAUCACCCAUGUCCUAUCAGUACAAGUAC,apparent Kd,[1],0.0202 µM
same,apparent Kd,[2],0.041 µM
UCUAGUGCAUAGGAUAUCAUGGUUCAUUAGUACUGAGAAGGAUGCACAUGAGGAUCACCCAUGUUCUCUGACAG,apparent Kd,[1],0.0262 µM
same,apparent Kd,[2],0.0805 µM
GGGAUGUUAGGAUAUGCUGGUUAAAAGAGAUUAAUACUCUAGCAGAAGGAACAUGAGGAUCACCCAUGUAGACA,apparent Kd,[1],0.0106 µM
same,apparent Kd,[2],0.0264 µM
UUGAUAGCAGGAUAUACCAGUCAUGUCUCGCAAUUUACCCGACAUGAGGAUCACCCAUGUAGAAGGGCUGUUUA,apparent Kd,[1],0.0153 µM
same,apparent Kd,[2],0.0145 µM
CAAUGGACGGUAGGAUAUGUACUAGAGAAGCAGACAGAAGGACCUAGUCCGACAUGAGGAUCACCCAUGUGAAACCCGGUCCAG,apparent Kd,[1],0.00683 µM
same,apparent Kd,[2],0.00644 µM
GGCACACAUGAGGAUCACCCAUGUGGCGAUACCAGUUGAUGGUAAAACCCUUGGCAGCGCCAGUCACAUGCAGAUAGUUACUGAA,apparent Kd,[5],0.0139 µM
same,apparent Kd,[6],0.0165 µM
UAGAGGUACGUUGGCGAACAUGAGGAUCACCCAUGUAAAUGAAGAAGGUGUGUUGCGCAAAACGACAAGGAUAUUCAAGACAUC,apparent Kd,[3],0.0834 µM
same,apparent Kd,[4],0.0507 µM
CUCAAUUAAGAGAAGGUUACUUGUGUUACGUGUAAAGGAUAUCUAAGCGCUAGGCACAUGAGGAUCACCCAUGUUCCUGCCUUU,apparent Kd,[3],0.00764 µM
same,apparent Kd,[4],0.00603 µM
GCGUUGGCCACGGCCGCCACUCAGGUACCGCGCGUAGUGAACUUACAUGAGGAUCACCCAUGUCUGAGGACCGGGUGGCCGCCAC,apparent Kd,"designed as: ON switch for tryptophan, no ligand",0.0373 µM
same,apparent Kd,"ligand present: tryptophan, designed as: ON switch for tryptophan",0.0462 µM
GCUCAGGAAGGAUAUACUGAAGCUAACAUGAGGAUCACCCAUGUCCUAGGUAAGUAUCUGGUAGAAGGUCCGCGUA,apparent Kd,[1],0.0249 µM
same,apparent Kd,[2],0.0325 µM
CUUCCCACGUAGAAGGUGCACCAGUUAACCAAUAACAGGUUGACAUGAGGAUCACCCAUGUUUCGCAAGGAUAUACUGUUCACG,apparent Kd,[3],0.0485 µM
same,apparent Kd,[4],0.0348 µM
AACAAGUAGGAGAAGGUAGAUGAGACUGUGCACUAAGGAUAUCCAUACAUGAGGAUCACCCAUGUCUGGACUAGUAUAUGGACA,apparent Kd,[1],0.00574 µM
same,apparent Kd,[2],0.00569 µM
